Measurements reported in paper PMC4059259 (Journal of Medicinal Chemistry, 2014).
pIC50: −log10 of the molar value. “Also recorded” adds a separate entry of the source.

Key:
[1] = target: T1, PfAtg3 (Plasmodium falciparum, UniProt C0H519); assay: Direct binding of protein to immobilized 8 by SPR; design: species or system P. falciparum; settings: data not shown
T1 sequence (C0H519 1-313): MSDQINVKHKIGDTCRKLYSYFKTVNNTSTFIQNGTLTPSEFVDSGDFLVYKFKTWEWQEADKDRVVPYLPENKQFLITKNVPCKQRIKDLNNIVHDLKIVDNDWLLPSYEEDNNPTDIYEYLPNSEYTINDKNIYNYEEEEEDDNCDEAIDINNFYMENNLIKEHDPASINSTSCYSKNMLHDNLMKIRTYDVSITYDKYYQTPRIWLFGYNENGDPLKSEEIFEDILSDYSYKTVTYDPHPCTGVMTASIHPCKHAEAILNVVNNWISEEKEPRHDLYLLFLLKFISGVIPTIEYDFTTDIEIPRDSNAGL
Method in brief: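 Test compound captured on a neutravidin-coated SPR flowcell (130 RUs), with a control ligand on the reference flowcell (150 RUs). His6-PfAtg3 injected in duplicate in 10 mM HEPES pH 7.5, 150 mM NaCl, 0.05% P20. Regeneration after each cycle with 20 mM HEPES pH 7.4, 1% w/v SDS.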

[2] = system: early liver stage parasites; settings: cited from earlier work
[3] = target: T2, PfAtg8-PfAtg3 interaction (Plasmodium falciparum, UniProt Q8IJK2, C119S/C122S/C32I); assay: MMV SPR competition assay; format: binding, P. falciparum; settings: read-out: inhibition of the PfAtg8-PfAtg3 interaction in primary SPR screen
T2 sequence (Q8IJK2 1-124 C32I/C119S/C122S): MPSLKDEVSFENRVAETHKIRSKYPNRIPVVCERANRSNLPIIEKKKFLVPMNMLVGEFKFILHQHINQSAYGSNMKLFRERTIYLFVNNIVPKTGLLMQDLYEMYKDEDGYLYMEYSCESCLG
T2 sequence (C0H519 1-313 partner): T1 sequence (C0H519 1-313)
Method in brief: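 MBP-PfAtg3 immobilized on a CM5 chip, with MBP on the reference flowcell. Test compound (final 5 μM) or DMSO was mixed with 300 nM His6-PfAtg8CM in PBS pH 7.4 with 0.01% P20, final DMSO 3%, and injected. Binding read as SPR response versus DMSO control. Surface regenerated with 2 M MgCl2 between injections.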

[4] = target: T3, PfAtg8^CM (Plasmodium falciparum, UniProt Q8IJK2, C119S/C122S/C32I); assay: Direct binding of 1 to immobilized PfAtg8^CM by SPR; design: species or system P. falciparum
T3 sequence (Q8IJK2 1-124 C32I/C119S/C122S): T2 sequence (Q8IJK2 1-124 C32I/C119S/C122S)
Method in brief: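 SPR direct binding: His12-PfAtg8CM captured on a nickel-preconditioned NTA chip to 3000 RU. Two-fold dilution series of test compound (top 75 μM) injected at 40 μL/min in PBS pH 7.4 with 0.01% P20 and 3% DMSO. Double referencing with interspersed blanks; DMSO calibration curve; binding constants fitted.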

[5] = system: P. falciparum 3D7; assay: SYBR green I growth inhibition assay, blood stage; format: cell-based; settings: Plasmodium falciparum, 3D7, read-out: IC50 in a third experiment
[6] = system: HC-04 cells; assay: Viability of HC-04 cells; format: cell-based, human; settings: 30 μM
[7] = system: P. falciparum 3D7-GFP liver stage; assay: In vitro infection of human hepatocytes; format: cell-based; settings: for decrease in proportion of hepatocytes infected with P. falciparum 3D7-GFP (GFP+/PI−): 72 h post infection
[8] = system: PfAtg8; assay: Immunoblot analysis of PfAtg8 in P. falciparum blood stage; format: cell-based; settings: for delipidation of PfAtg8 (immunoblot): 6 hours
[9] = system: P. falciparum blood stage; assay: Parasite morphology in blood smears; format: cell-based; settings: treatment concentration and duration used in the study (50 μM, 5 h)
Method in brief: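 Asynchronous FCR3 blood-stage culture (25% parasitemia; 37 °C, 2% hematocrit, RPMI with 10% human serum, 3% CO2/5% O2) washed in serum-free starvation medium. Resuspended in complete medium with 50 μM test compound or DMSO, or in starvation medium with DMSO, for 5 h. Morphology viewed by light microscopy at 100× at harvest.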

[10] = system: Plasmodium yoelii liver stage cultures; settings: screening concentration 10 μM; ref PubChem AID: 602118 and 602156, 18, 19; cited from earlier work
[11] = system: human cell lines; settings: ref PubChem AID: 660872, 685525, and 449705; cited from earlier work

With `O=C(CCCC[C@H]1SC[C@H]2NC(=O)N[C@H]21)NCCCCCC(=O)NNCc1ccc(C(=O)Nc2nc(-c3ccccn3)cs2)cc1` [Compound 8, 4-[[2-[6-[5-[(3aR,4R,6aS)-2-Oxo-1,3,3a,4,6,6a-hexahydrothieno[3,4-d]imidazol-4-yl]pentanoylamino]hexanoyl]hydrazinyl]methyl]-N-(4-pyridin-2-yl-1,3-thiazol-2-yl)benzamide] the “binding of recombinant PfAtg3 to immobilized 8” value [1] was “did not bind”.
In the case of `Cn1cnc(N)c2ncnc1-2` [3-methyladenine], the “effect on conversion of parasite into trophozoite form” value [2] is listed as “delay conversion of the parasite into its trophozoite form”.
Work on `O=C(Nc1nc(-c2ccccn2)cs1)c1ccccc1Br` [Compound 3, 2-bromo-N-(4-pyridin-2-yl-1,3-thiazol-2-yl)benzamide] yielded an inhibition at 5 µM [3] of at least 25%.
In the case of `Cc1ccc(-c2cc3c(SCC(=O)Nc4cc(C(F)(F)F)ccc4Cl)nccn3n2)cc1` [Compound 4, N-[2-chloro-5-(trifluoromethyl)phenyl]-2-[2-(4-methylphenyl)pyrazolo[1,5-a]pyrazin-4-yl]sulfanylacetamide], the inhibition at 5 µM [3] was at least 25%.
`CN(C)c1ccc(N2C(N)=NC(N)=NC2(C)C)cc1` [Compound 5, 1-[4-(dimethylamino)phenyl]-6,6-dimethyl-1,3,5-triazine-2,4-diamine] gave an inhibition at 5 µM [3] of at least 25%.
`Brc1ccc(Nc2nc3ccccc3nc2Nc2ccc(Br)cc2)cc1` [Compound 6, 2-N,3-N-bis(4-bromophenyl)quinoxaline-2,3-diamine] gave an inhibition at 5 µM [3] of at least 25%.
In the case of `Cc1ccc(Nc2nc(-c3ccccn3)cs2)cc1` [Compound 1, N-(4-methylphenyl)-4-pyridin-2-yl-1,3-thiazol-2-amine], the inhibition at 5 µM [3] was at least 25%, the “direct binding to PfAtg8^CM (SPR response)” value [4] was “dose-dependent increase in SPR response; also recorded: directly binds to PfAtg8” and the pIC50 [5] was 5.48. The “cell death in HC-04 cells” value [6] was “did not observe cell death”, the “intensity of GFP fluorescence in infected hepatocytes” value ([7]; 3 μM and 30 μM) was “dose-dependent reduction” and the “decrease in proportion of hepatocytes infected with P. falciparum 3D7-GFP (GFP+/PI−)” value ([7]; 3 μM) was “but not with 3 μM”. The “decrease in proportion of hepatocytes infected with P. falciparum 3D7-GFP (GFP+/PI−)” value ([7]; 30 μM) was about 50%, the “delipidation of PfAtg8 (immunoblot)” value ([8]; 12.5 μM) was “dose-dependent increase in delipidation of PfAtg8” and the “delipidation of PfAtg8 (immunoblot)” value ([8]; 25 μM) was “unlipidated PfAtg8 is the predominant species”. For the same compound, the “PfAtg8 protein levels (immunoblot)” value ([8]; 50 μM (cytocidal, high levels), 5 h, FCR3) was “drastic increase in PfAtg8 protein levels”, the parasite morphology [9] was “parasite morphology appeared normal” and the “inhibition of P. yoelii liver stage” value [10] was at most 50%. The “reported cytotoxicity in human cell lines” value [11] was “much lower than that of compounds 2 or 3”.
With `CSc1ccccc1C(=O)Nc1nc(-c2ccccn2)cs1` [Compound 2, 2-methylsulfanyl-N-(4-pyridin-2-yl-1,3-thiazol-2-yl)benzamide] the inhibition at 5 µM [3] was at least 25%.
